Assay results taken from ChEMBL document CHEMBL5329156, “Discovery and development of novel substituted monohydrazides as potent antifungal agents” (RSC Med Chem, 2023).
Converted amounts (≈) assume the structure as drawn. The source made the active and inactive calls. The rule behind the calls is not given here.

Tests used:
Candida albicans [1] = experiment: Antibiofilm activity against Candida albicans ATCC 10231 assessed as reduction in biofilm production at 1.96 to 3.9 microg/ml by biofilm formation assay; format: functional, organism-based; settings: dose 1.96-3.9 µg/ml
Candida albicans [2] = experiment: Antifungal activity against itraconazole/fluconazole susceptible Candida albicans ATCC MYA-2310 assessed as fungal growth inhibition by double dilution method; format: functional
Summary of the method: (§1)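 Broth microdilution after CLSI M27-A3/M38-A2 with minor modifications. A single colony was grown overnight in YPD at 35 °C with shaking at 200 rpm. Cells were mixed 1:1 with compound (final 0.06-31.3 µg/mL, from DMSO stocks) and incubated 48 h at 35 °C.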

Candida albicans [3] = experiment: Antifungal activity against Candida albicans ATCC 10231 assessed as fungal growth inhibition by double dilution method; format: functional
Summary of the method: (§2)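 Broth microdilution after CLSI M27-A3/M38-A2 with minor changes. Single colony grown overnight in YPD at 35 °C, 200 rpm. Compound final range 0.06-31.3 µg/mL; incubated 48 h at 35 °C.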

[Candida] auris [4] = Antifungal activity against Candida auris AR Bank # 390 assessed as fungal growth inhibition by double dilution method; format: functional; settings: Candidozyma auris; summary of the method: as §2
Pichia kudriavzevii [5] = experiment: Antifungal activity against Pichia kudriavzevii ATCC 6258 assessed as fungal growth inhibition by double dilution method; format: functional; summary of the method: as §2
Candida albicans [6] = experiment: Antifungal activity against itraconazole/fluconazole resistant Candida albicans ATCC MYA-1003 assessed as fungal growth inhibition by double dilution method; format: functional; summary of the method: as §1
Aspergillus fumigatus [7] = experiment: Antifungal activity against Aspergillus fumigatus NRRL 6113 assessed as fungal growth inhibition by double dilution method; format: functional
[Candida] auris [8] = Antifungal activity against Candida auris AR Bank # 385 assessed as fungal growth inhibition by double dilution method; format: functional; settings: Candidozyma auris; summary of the method: as §2
[Candida] auris [9] = Antifungal activity against Candida auris AR Bank # 386 assessed as fungal growth inhibition by double dilution method; format: functional; settings: Candidozyma auris; summary of the method: as §2
[Candida] auris [10] = Antifungal activity against Candida auris AR Bank # 383 assessed as fungal growth inhibition by double dilution method; format: functional; settings: Candidozyma auris; summary of the method: as §2
[Candida] auris [11] = Antifungal activity against Candida auris AR Bank # 389 assessed as fungal growth inhibition by double dilution method; format: functional; settings: Candidozyma auris; summary of the method: as §2
HEK293 = experiment: Cytotoxicity against human HEK-293 cells assessed as reduction in cell viability at 31.3 microg/ml; format: toxicity, cell-based; settings: dose 31.3 µg/ml
Summary of the method: (§3)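 Cells in DMEM with 10% FBS and 1% Pen/Strep, seeded at 10,000 cells/well and held overnight at 37 °C, 5% CO2. Compounds added at final 31.3-0.12 µg/mL (0.05% DMSO vehicle) for 24 h. Resazurin then added for 6 h; fluorescence read at ex 560/em 590. Triton X-100 1% as positive control; values normalized to vehicle. Run in quadruplicate.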

Candida albicans [12] = experiment: Antifungal activity against itraconazole/fluconazole resistant Candida albicans ATCC 90819 assessed as fungal growth inhibition by double dilution method; format: functional; summary of the method: as §1
[Candida] auris [13] = Antifungal activity against Candida auris AR Bank # 0390 assessed as fungal growth inhibition by double dilution method; format: functional; settings: Candidozyma auris; summary of the method: as §2
Candida duobushaemulonii [14] = experiment: Antifungal activity against Candida duobushaemulonii AR Bank # 391 assessed as fungal growth inhibition by double dilution method; format: functional; settings: Candidozyma duobushaemuli; summary of the method: as §2
[Candida] auris [15] = Antifungal activity against Candida auris AR Bank # 387 assessed as fungal growth inhibition by double dilution method; format: functional; settings: Candidozyma auris; summary of the method: as §2
Aspergillus nidulans = experiment: Antifungal activity against Aspergillus nidulans ATCC 38163 assessed as fungal growth inhibition by double dilution method; format: functional
[Candida] auris [16] = Antifungal activity against Candida auris AR Bank # 388 assessed as fungal growth inhibition by double dilution method; format: functional; settings: Candidozyma auris; summary of the method: as §2
Saccharomyces cerevisiae [17] = experiment: Antifungal activity against Saccharomyces cerevisiae AR Bank # 399 assessed as fungal growth inhibition by double dilution method; format: functional; summary of the method: as §2
[Candida] auris [18] = Antifungal activity against Candida auris AR Bank # 0384 assessed as fungal growth inhibition by double dilution method; format: functional; settings: Candidozyma auris; summary of the method: as §2
Clavispora lusitaniae = experiment: Antifungal activity against Clavispora lusitaniae AR Bank # 398 assessed as fungal growth inhibition by double dilution method; format: functional; summary of the method: as §2
Candida albicans [19] = experiment: Antifungal activity against itraconazole/fluconazole susceptible Candida albicans ATCC MYA-2876 assessed as fungal growth inhibition by double dilution method; format: functional; summary of the method: as §1
Nakaseomyces glabratus [20] = experiment: Antifungal activity against Candida glabrata ATCC 22019 assessed as fungal growth inhibition by double dilution method; format: functional; summary of the method: as §2
Aspergillus fumigatus [21] = experiment: Antifungal activity against Aspergillus fumigatus NRRL 163 assessed as fungal growth inhibition by double dilution method; format: functional
[Candida] auris [22] = Antifungal activity against Candida auris AR Bank # 381 assessed as fungal growth inhibition by double dilution method; format: functional; settings: Candidozyma auris; summary of the method: as §2
Candida albicans [23] = experiment: Antifungal activity against itraconazole/fluconazole resistant Candida albicans ATCC MYA-1237 assessed as fungal growth inhibition by double dilution method; format: functional; summary of the method: as §1
[Candida] haemuloni [24] = Antifungal activity against Candida haemulonii AR Bank # 393 assessed as fungal growth inhibition by double dilution method; format: functional; settings: Candidozyma haemuli; summary of the method: as §2
Aspergillus fumigatus [25] = experiment: Antifungal activity against Aspergillus fumigatus NRRL 5109 assessed as fungal growth inhibition by double dilution method; format: functional
[26] = Cytotoxicity against human HepG2 cells assessed as cell survival at 31.3 microg/ml relative to control; format: toxicity, cell-based; settings: at 31.3 µg/mL, read-out: Activity; summary of the method: as §3
Aspergillus flavus = experiment: Antifungal activity against Aspergillus flavus ATCC MYA-3631 assessed as fungal growth inhibition by double dilution method; format: functional
J774.A1 = experiment: Cytotoxicity against J774A.1 cells assessed as reduction in cell viability at 31.3 microg/ml; format: toxicity, cell-based; settings: mouse, dose 31.3 µg/ml; summary of the method: as §3
Nakaseomyces glabratus [27] = experiment: Antifungal activity against Candida glabrata ATCC 2001 assessed as fungal growth inhibition by double dilution method; format: functional; summary of the method: as §2
[Candida] haemuloni [28] = Antifungal activity against Candida haemulonii AR Bank # 395 assessed as fungal growth inhibition by double dilution method; format: functional; settings: Candidozyma haemuli; summary of the method: as §2
[Candida] auris [29] = Antifungal activity against Candida auris AR Bank # 382 assessed as fungal growth inhibition by double dilution method; format: functional; settings: Candidozyma auris; summary of the method: as §2
Kodamaea ohmeri = experiment: Antifungal activity against Kodamaea ohmeri AR Bank # 396 assessed as fungal growth inhibition by double dilution method; format: functional; summary of the method: as §2
[Candida] auris [30] = Antifungal activity against Candida auris AR Bank # 384 assessed as fungal growth inhibition by double dilution method; format: functional; settings: Candidozyma auris; summary of the method: as §2
Cryptococcus neoformans = experiment: Antifungal activity against Cryptococcus neoformans ATCC MYA-895 assessed as fungal growth inhibition by double dilution method; format: functional; summary of the method: as §2
Candida duobushaemulonii [31] = experiment: Antifungal activity against Candida duobushaemulonii AR Bank # 392 assessed as fungal growth inhibition by double dilution method; format: functional; settings: Candidozyma duobushaemuli; summary of the method: as §2
Candida duobushaemulonii [32] = experiment: Antifungal activity against Candida duobushaemulonii AR Bank # 394 assessed as fungal growth inhibition by double dilution method; format: functional; settings: Candidozyma duobushaemuli; summary of the method: as §2
Saccharomyces cerevisiae [33] = experiment: Antifungal activity against Saccharomyces cerevisiae AR Bank # 400 assessed as fungal growth inhibition by double dilution method; format: functional; summary of the method: as §2
Pichia kudriavzevii [34] = experiment: Antifungal activity against Pichia kudriavzevii AR Bank # 397 assessed as fungal growth inhibition by double dilution method; format: functional; summary of the method: as §2
Candida albicans [35] = experiment: Antifungal activity against Candida albicans ATCC 64124 assessed as fungal growth inhibition by double dilution method; format: functional; summary of the method: as §1
Aspergillus terreus = experiment: Antifungal activity against Aspergillus terreus ATCC MYA-3633 assessed as fungal growth inhibition by double dilution method; format: functional

## O=C(NNc1cc(F)cc(F)c1)c1ccccn1
Candida albicans [1]
  Activity: inactive
Candida albicans [2]
  MIC: 0.98 µg/mL (≈ 3.93 µM)
Candida albicans [3]
  MIC: ≤ 0.06 µg/mL
[Candida] auris [4]
  MIC: 0.49 µg/mL (≈ 1.97 µM)
Pichia kudriavzevii [5]
  MIC: 0.24 µg/mL (≈ 0.963 µM)
Candida albicans [6]
  MIC: 0.49 µg/mL (≈ 1.97 µM)
Aspergillus fumigatus [7]
  MIC: 31.3 µg/mL (≈ 126 µM)
[Candida] auris [8]
  MIC: 0.24 µg/mL (≈ 0.963 µM)
[Candida] auris [9]
  MIC: ≤ 0.06 µg/mL
[Candida] auris [10]
  MIC: 0.24 µg/mL (≈ 0.963 µM)
[Candida] auris [11]
  MIC: 0.24 µg/mL (≈ 0.963 µM)
HEK293
  Activity: Non-Toxic
Candida albicans [12]
  MIC: 0.98 µg/mL (≈ 3.93 µM)
[Candida] auris [13]
  MIC: 0.49 µg/mL (≈ 1.97 µM)
Candida duobushaemulonii [14]
  MIC: 0.24 µg/mL (≈ 0.963 µM)
[Candida] auris [15]
  MIC: 0.24 µg/mL (≈ 0.963 µM)
Aspergillus nidulans
  MIC: 0.49 µg/mL (≈ 1.97 µM)
[Candida] auris [16]
  MIC: 0.24 µg/mL (≈ 0.963 µM)
Saccharomyces cerevisiae [17]
  MIC: 1.95 µg/mL (≈ 7.82 µM)
[Candida] auris [18]
  MIC: 0.24 µg/mL (≈ 0.963 µM)
Clavispora lusitaniae
  MIC: 0.49 µg/mL (≈ 1.97 µM)
Candida albicans [19]
  MIC: 0.98 µg/mL (≈ 3.93 µM)
Nakaseomyces glabratus [20]
  MIC: 1.95 µg/mL (≈ 7.82 µM)
Aspergillus fumigatus [21]
  MIC: > 31.3 µg/mL
[Candida] auris [22]
  MIC: 0.98 µg/mL (≈ 3.93 µM)
Candida albicans [23]
  MIC: 1.95 µg/mL (≈ 7.82 µM)
[Candida] haemuloni [24]
  MIC: 0.49 µg/mL (≈ 1.97 µM)
Aspergillus fumigatus [25]
  MIC: > 31.3 µg/mL
[26]
  viability at 31.3 microg/ml: 89%
Aspergillus flavus
  MIC: 1.95 µg/mL (≈ 7.82 µM)
J774.A1
  Activity: Non-Toxic
Nakaseomyces glabratus [27]
  MIC: 7.8 µg/mL (≈ 31.3 µM)
[Candida] haemuloni [28]
  MIC: 0.24 µg/mL (≈ 0.963 µM)
[Candida] auris [29]
  MIC: 0.12 µg/mL (≈ 0.482 µM)
Kodamaea ohmeri
  MIC: 0.12 µg/mL (≈ 0.482 µM)
[Candida] auris [30]
  MIC: 0.98 µg/mL (≈ 3.93 µM)
Cryptococcus neoformans
  MIC: 0.24 µg/mL (≈ 0.963 µM)
Candida duobushaemulonii [31]
  MIC: 0.49 µg/mL (≈ 1.97 µM)
Candida duobushaemulonii [32]
  MIC: 0.24 µg/mL (≈ 0.963 µM)
Saccharomyces cerevisiae [33]
  MIC: 0.98 µg/mL (≈ 3.93 µM)
Pichia kudriavzevii [34]
  MIC: 0.12 µg/mL (≈ 0.482 µM)
Candida albicans [35]
  MIC: 0.98 µg/mL (≈ 3.93 µM)
Aspergillus terreus
  MIC: 0.98 µg/mL (≈ 3.93 µM)
